Measurements as given in ChEMBL document CHEMBL1275323, “Synthesis and biological evaluation of 2-phenylthiazole-4-carboxamide derivatives as anticancer agents” (Eur J Med Chem, 2010).
In brackets after ≈: the same amount, converted by molar mass.

Key:
Type in all cases: functional, cell-based
T47D = experiment: Cytotoxicity against human T47D cells after 48 hrs by MTT assay
Method in brief: (§1)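 Cells seeded at 8000–10,000 viable cells/well and left 48 h to attach, then exposed to a range of compound concentrations for a further 48–96 h, depending on the cell line's cycle. After a PBS wash, MTT was added and the formazan was dissolved in DMSO. Absorbance was read at 550 nm against 690 nm reference. IC50 was obtained by linear regression from two independent experiments in triplicate (mean ± SD). Methotrexate served as reference.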

HT-29 = experiment: Cytotoxicity against human HT-29 cells after 48 hrs by MTT assay; conditions: HT-29, 48 h; method in brief: as §1
Caco-2 = experiment: Cytotoxicity against human Caco-2 cells after 48 hrs by MTT assay; conditions: Caco-2, 48 h; method in brief: as §1

Compound	IC50 (T47D) [µg/mL]	IC50 (HT-29) [µg/mL]	IC50 (Caco-2) [µg/mL]
COc1cccc(CC(=O)NCc2ccc(-c3nc(C(=O)N4CCCCC4)cs3)cc2)c1	40.3 (≈ 89.6 µM)	447 (≈ 995 µM)	41.1 (≈ 91.4 µM)
O=C(Cc1ccc(F)cc1)NCc1ccc(-c2nc(C(=O)N3CCCCC3)cs2)cc1	14.2 (≈ 32.4 µM)	52 (≈ 119 µM)	114 (≈ 260 µM)
O=C(Cc1ccccc1Cl)NCc1ccc(-c2nc(C(=O)N3CCCCC3)cs2)cc1	24.3 (≈ 53.4 µM)	26.8 (≈ 59 µM)	12.8 (≈ 28.1 µM)
COc1ccccc1CC(=O)NCc1ccc(-c2nc(C(=O)N3CCCCC3)cs2)cc1	6.83 (≈ 15.2 µM)	4.46 (≈ 9.92 µM)	28.1 (≈ 62.4 µM)
O=C(Cc1ccc(Br)cc1)NCc1ccc(-c2nc(C(=O)N3CCCCC3)cs2)cc1	29.5 (≈ 59.1 µM)	45.3 (≈ 90.8 µM)	52 (≈ 104 µM)
O=C(Cc1ccc(Cl)cc1)NCc1ccc(-c2nc(C(=O)N3CCCCC3)cs2)cc1	11.8 (≈ 26 µM)	5.37 (≈ 11.8 µM)	89.9 (≈ 198 µM)
O=C(Cc1cccc(F)c1)NCc1ccc(-c2nc(C(=O)N3CCCCC3)cs2)cc1	2.02 (≈ 4.62 µM)	9.84 (≈ 22.5 µM)	4.32 (≈ 9.87 µM)
O=C(Cc1ccccc1F)NCc1ccc(-c2nc(C(=O)N3CCCCC3)cs2)cc1	18.8 (≈ 43 µM)	> 1000	18.1 (≈ 41.4 µM)
CN(Cc1cnc2nc(N)nc(N)c2n1)c1ccc(C(=O)N[C@@H](CCC(=O)O)C(=O)O)cc1 [METHOTREXATE]	0.16 (≈ 0.352 µM)	0.23 (≈ 0.506 µM)	0.32 (≈ 0.704 µM)
COc1ccc(CC(=O)NCc2ccc(-c3nc(C(=O)N4CCCCC4)cs3)cc2)cc1	21.6 (≈ 48 µM)	> 1000	1.88 (≈ 4.18 µM)
O=C(Cc1cccc(Cl)c1)NCc1ccc(-c2nc(C(=O)N3CCCCC3)cs2)cc1	37.6 (≈ 82.9 µM)	64.3 (≈ 142 µM)	155 (≈ 341 µM)
